Hits are enriched below; roughly 5.7% of the tested compounds scored in any of these assays.
SKKanGAS inh – blocks kanamycin growth of S. pyogenes SKKanGAS strain | BacTiter-Glo, 6 h | inhibition, % at 7.5 µM | actives 1.3% (n = 300,000) | AID 1662;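 active = mean replicate score, as percent of positive control median, at least 50; inconclusive = mean below 50 but one replicate at or above 50; inactive = mean and every replicate below 50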;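 also: strain carries kanamycin resistance gene driven by streptokinase promoter and grows in 40 µg/ml kanamycin; loss of luminescence reflects streptokinase promoter inhibition or plain growth inhibition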
Calb FLC – affects C. albicans growth with fluconazole. C. albicans CaCi-2 (fluconazole-resistant clinical isolate) + fluconazole, Alamar Blue growth, 48 h. growth inhibition, % (test concentration not listed). actives 0.57% (n = 300,000). AID 1979;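 active = growth inhibition above about 58% in most replicates, limit read from the data, passing the limit was not always enough; inconclusive = exactly half the replicates above a set limit; inactive = most replicates below a set limit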;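 also: all wells also contain fluconazole at 8 µg/ml as a sub-toxic cotreatment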
CSC inhib – cancer stem cell inhibition; actives 1.1% (n = 300,000); cancer stem cell-like cells viability, luminescence; inhibition, % at 7.5 µM; in the data active = inhibition above about 75%; inconclusive = no clear call, values can overlap the other calls; tested in HMLE shEcad cells
T cruzi inh – blocks replication of Trypanosoma cruzi; T. cruzi beta-gal in NIH3T3, luminescence, 90 h; inhibition, % (no concentration beside the values); actives 1.4% (n = 300,000); AID 1885;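 active = mean inhibition across valid replicates above about 55%, limit read from the data; inconclusive = mean below that limit but half or more replicates reach it; inactive = mean below it, under half of replicates reach it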;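 also: signal also drops with host cell toxicity which is not excluded here; higher percent means less beta-gal luminescence so fewer parasites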
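assay system = mouse NIH/3T3 fibroblasts infected with β-gal-expressing T. cruzi Tulahuen C4 | input = 5,000 NIH/3T3 host cells per well | buffer or medium = DMEM plus 2% FBS | timing = 3 h host attachment, then at least 90 h co-culture | measured by = GalScreen luminescence, 60 min | evaluation = luminescence reflecting intracellular parasite burden, expressed as percent inhibition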
Mdm2 MdmX PPI – human Mdm2/MdmX binding inhibition; inhibition, % at 8 µM; SaOS-2 split-luciferase Mdm2/MdmX complementation, luminescence; actives 3% (n = 330,000); AID 485346;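 active = inhibition of at least 50% at 8 µM in the primary screen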
Target sequence (O15151 whole entry, looked up): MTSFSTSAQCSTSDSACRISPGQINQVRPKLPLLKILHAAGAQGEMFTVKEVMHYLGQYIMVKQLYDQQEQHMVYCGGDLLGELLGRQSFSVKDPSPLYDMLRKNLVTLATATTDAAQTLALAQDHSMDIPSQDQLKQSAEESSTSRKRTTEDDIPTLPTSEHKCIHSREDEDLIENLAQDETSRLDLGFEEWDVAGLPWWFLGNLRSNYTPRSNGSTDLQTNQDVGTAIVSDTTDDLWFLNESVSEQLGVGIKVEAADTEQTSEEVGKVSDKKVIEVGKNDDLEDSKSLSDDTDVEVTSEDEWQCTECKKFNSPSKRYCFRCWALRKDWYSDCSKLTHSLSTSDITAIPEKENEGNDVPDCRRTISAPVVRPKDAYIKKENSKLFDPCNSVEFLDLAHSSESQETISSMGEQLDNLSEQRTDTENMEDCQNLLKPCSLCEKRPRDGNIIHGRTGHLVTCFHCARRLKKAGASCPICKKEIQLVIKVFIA
Target sequence (Q00987 whole entry, looked up): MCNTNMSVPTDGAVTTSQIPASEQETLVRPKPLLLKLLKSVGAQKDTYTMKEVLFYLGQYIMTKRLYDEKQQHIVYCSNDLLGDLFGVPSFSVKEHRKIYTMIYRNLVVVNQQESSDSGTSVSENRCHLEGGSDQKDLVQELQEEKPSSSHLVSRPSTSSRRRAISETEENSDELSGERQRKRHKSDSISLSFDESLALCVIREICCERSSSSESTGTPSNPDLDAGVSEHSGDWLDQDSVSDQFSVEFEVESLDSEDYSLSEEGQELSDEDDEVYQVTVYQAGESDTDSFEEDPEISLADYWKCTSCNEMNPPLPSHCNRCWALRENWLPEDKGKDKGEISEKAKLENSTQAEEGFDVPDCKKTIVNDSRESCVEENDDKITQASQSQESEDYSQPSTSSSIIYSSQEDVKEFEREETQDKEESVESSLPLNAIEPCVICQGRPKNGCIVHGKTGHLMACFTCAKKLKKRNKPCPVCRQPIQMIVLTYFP
Beta cell apopt – beta cell apoptosis inhibition | INS-1E cytokine-induced death, ATP luminescence, 48 h; percent of positive-control rescue, neutral wells zero | protection from apoptosis, % (concentration not given with the values) | actives 0.8% (n = 300,000);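 active = Every replicate reaches about 75%, or at least half do and their mean reaches it too, limit read from the data; inconclusive = At least half of replicates reach the limit but their mean does not; inactive = Under half of replicates reach the limit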;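 also: higher means more ATP so stronger rescue from cytokine killing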
Hits are given with their value; - = inactive; ? = inconclusive; . = not tested or not shown.

SMILES | SKKanGAS inh | Calb FLC | CSC inhib | T cruzi inh | Mdm2 MdmX PPI | Beta cell apopt
CCCCC(=O)NNC(=S)NC(=O)c1ccc(C)cc1 | - | 101.4 | - | - | - | -
CC(Oc1ccccc1)C(=O)Nc1ccc(C(N)=O)cc1 (stereo not given) | - | - | . | - | - | -
CCOc1ccc(S(=O)(=O)n2nc(C)c(S(=O)(=O)N3CCOCC3)c2C)cc1 | - | - | - | - | - | -
FC(F)(F)c1ccccc1NC(=S)NN=C1CCCCCC1 | - | 94.6 | - | - | - | -
CCC(C)c1ccccc1N=Cc1ccc2c(c1)OCO2 (stereo not given) | - | - | . | - | - | -
COc1ccc(-n2c(=S)[nH]c3cc(C(=O)Nc4ccccc4OC)ccc3c2=O)cc1 | - | - | - | - | - | 77
O=C(N=Nc1c(O)[nH]c2ccc(Br)cc12)c1ccccc1-n1cccc1 | - | ? | 80.2 | . | - | -
O=C(CCc1ccccc1)Nc1nnc(-c2ccc3c(c2)CCCC3)o1 | 85.2 | - | - | - | - | -
COc1cccc(NC(=O)CN(C)C(=O)CC(NC(=O)c2ccccc2Cl)c2ccccc2)c1 (stereo not given) | . | . | . | . | - | -
O=[N+]([O-])c1ccc(/C=N\NS(=O)(=O)c2ccc(F)cc2)o1 | - | - | - | - | - | -
COC(=O)c1cc(-c2cccc(OC)c2)c2c(=O)[nH]c(=O)n(C)c2n1 | 62 | . | - | - | - | -
CCOC(=O)C1CCN(C(=O)c2cccc(S(=O)(=O)NCc3ccccc3)c2)CC1 | . | . | - | . | - | -
O=C(C[C@@H]1C/C=C/CC[C@H](Cc2ccc(F)cc2)C(=O)OCCNC1=O)N[C@H](CO)Cc1ccccc1 | . | . | - | . | - | -
COc1ccc(N(C)C(=O)c2cc3c(s2)-c2ccccc2OC3)c(OC)c1 | - | - | . | - | - | -
CCN(CC(=O)Nc1ccc2c(c1)OCCO2)C(=O)c1cc(=O)[nH]c2ccccc12 | - | . | - | - | - | -
CC1(c2ccccc2)NC(=O)N(CC(=O)N(CC(=O)Nc2ccccc2C(F)(F)F)Cc2ccco2)C1=O (stereo not given) | . | . | . | . | - | .
CC(C)n1cc(CN2CCCC(CNS(=O)(=O)c3cccc4cccnc34)C2)cn1 (stereo not given) | - | - | - | 64.3 | - | .
Cc1cccc(N=C2NN=C(c3c(C)[nH]c4ccccc34)CS2)c1 | 98 | - | - | - | - | -
COc1ccc(C)cc1NC(=S)NNC(=O)c1c(Br)cnn1C | - | 72.4 | - | - | - | -
Brc1ccccc1OCCN1CCCC1 | - | - | . | - | - | .
S=C(Nc1ccc2nsnc2c1)NC1CCCCC1 | - | - | - | - | - | -
Cc1cc(=O)[nH]c(N/N=C/c2ccc(-c3ccc(F)cc3)o2)n1 | - | - | 75 | - | - | -
Cc1ccnc2nc(C(=O)OCC(=O)N3CC(C)CC(C)C3)nn12 (stereo not given) | . | . | . | . | - | .
Cc1ccc(/C=[N+](\[O-])c2ccc(N(C)C)cc2)c2nsnc12 | - | 97 | . | - | - | .
N#C/C(=C(/O)CCl)c1nc2ccccc2[nH]1 | - | - | 79.0 | - | - | -
SMILES | SKKanGAS inh | Calb FLC | CSC inhib | T cruzi inh | Mdm2 MdmX PPI | Beta cell apopt
COc1ccc(-c2nn(-c3ccccc3)cc2C(=O)NC(=S)NNC(=O)c2ccncc2)cc1 | 89 | - | - | - | - | -
O=C(/C=C/c1ccc2c(c1)OCO2)Nc1nc(-c2ccccc2)cs1 | - | - | 98.5 | - | - | .
O=C(NCCc1ccc(Cl)cc1)C(=O)c1c[nH]c2ccccc12 | - | - | - | - | - | -
CCN1CCCC1CNC(=O)CN(C)S(=O)(=O)c1ccc(Cl)cc1 (stereo not given) | - | - | - | - | - | -
Fc1cccc(-c2cc3nc(-c4ccccc4)cc(N4CCC5(CC4)OCCO5)n3n2)c1 | - | - | - | - | - | -
CC(=O)c1ccc(NC(=O)c2ccc([N+](=O)[O-])o2)cc1 | - | - | 80 | - | - | -
CCOc1ccccc1N=C1SC(CC(=O)Nc2ccc(OC)cc2OC)C(=O)N1CCC1=CCCCC1 (stereo not given) | - | - | - | 58.4 | - | 76.3
CCCCN(C)C(=O)c1ccc2c(c1)S(=O)(=O)c1ccccc1C2=O | - | - | - | - | - | -
COCCCNC(=S)N/N=C/c1cccc(OC)c1O | - | - | - | . | - | 87.9
CC1=Nc2ccccc2/C1=C\c1nc(-c2ccc(F)cc2)oc1O | 81.3 | - | - | - | - | -
C=CCC(=O)NC1CCCc2c1cnn2-c1cc(F)cc(F)c1 (stereo not given) | - | - | - | - | - | -
CC/C(=N\NC(=S)Nc1cc(C)ccc1C)c1ccc(OC(F)F)cc1 | 69 | - | - | - | - | -
O=C(Nc1nnc(-c2ccccc2)o1)C1CCCN1S(=O)(=O)c1cccs1 (stereo not given) | - | - | - | - | - | -
COc1ccc(NS(=O)(=O)c2ccc(OC)c(N(C)S(=O)(=O)c3ccc(Cl)cc3)c2)cc1 | - | - | - | - | - | 101.3
O=C(Nc1ccc(F)cc1F)Nc1csc2ccccc12 | - | - | - | - | - | -
O=C(CC1CC2CCC1C2)NCCc1ccc(Cl)cc1 (stereo not given) | - | - | - | - | - | 85
COc1ccc(-n2cc(CN(C)C(C)c3ccncn3)c(-c3cccc(F)c3)n2)cc1 (stereo not given) | - | - | - | 66 | - | -
CCCCCc1ccc(OCCOCCn2c[n+](C)c3ccccc32)c(CCCCC)c1 | 84 | 104 | . | - | . | .
CCN(CC)S(=O)(=O)c1ccc(Oc2ccc(S(=O)(=O)N(CC)CC)cc2)cc1 | - | - | - | - | - | 113
O=C(C[n+]1ccccc1)N/N=C/c1cccs1 | - | 94.7 | - | - | - | -
Cc1ccc(N2CC(C(=O)Nc3nc4ccc(S(C)(=O)=O)cc4s3)CC2=O)cc1 (stereo not given) | - | - | - | - | - | -
O=[N+]([O-])c1cccnc1N1CCC(c2cc(-c3ccc(Cl)cc3Cl)n[nH]2)CC1 | 80.4 | - | 106.0 | - | - | -
CN(C)C(CNC(=O)c1cccc(S(=O)(=O)NCc2ccccc2)c1)c1ccccc1 (stereo not given) | . | . | . | . | - | .
C=C(C)C(=O)N1CC2(CC(c3cccc(NC(=O)COc4ccc(Cl)cc4)c3)=NO2)C[C@@H]1C(N)=O (stereo not given in full) | - | - | - | - | - | 104
CCOC(=O)C1CCCN(S(=O)(=O)CCNC(=O)c2cccc(OC)c2)C1 (stereo not given) | - | - | - | - | - | -
SMILES | SKKanGAS inh | Calb FLC | CSC inhib | T cruzi inh | Mdm2 MdmX PPI | Beta cell apopt
O=C(CSc1ccccc1F)NNC(=O)c1cncc(Br)c1 | . | . | - | . | - | -
Cc1ccc(CNc2nc(C)cs2)cc1 | - | - | - | - | - | -
NC(=O)CCCn1c(C(=O)c2cc(Cl)c(N)c(Cl)c2)c2ccc([N+](=O)[O-])cc2[n+]1[O-] | 68.9 | - | - | - | - | -
CC(C)(C)c1ccc(Cc2n[nH]c(=S)[nH]c2=O)cc1 | - | 78 | - | - | - | -
COc1ccccc1/C=C/C1(C(=O)NC2CCCC2)CC(=O)N1c1ccc(C)cc1 (stereo not given) | - | - | . | - | - | -
N=C(N)N=Nc1c(O)[nH]c2ccc(Br)cc12 | - | - | - | - | - | -
